From ChEMBL document CHEMBL1156693, “Novel N-(phosphonomethyl) glycine derivatives: Design, characterization and biological activity” (Eur J Med Chem, 2008)
Activity calls are given as the source filed them. No cut-off for these calls is given here.

Legend:
Mus musculus [1] = assay: Clastogenic effect on C57BL mouse assessed as number of metaphase chromosomal centromere/centromeric fusion in bone marrow cells at 100 mg/kg, ip after 48 hrs; type: functional; details: route intraperitoneal
In short: (§1)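 Inbred male and female C57Bl mice, groups of 3 males + 3 females, dosed i.p. (0.9% NaCl vehicle/negative control); mitomycin C 3.5 mg/kg positive control. Colchicine 40 mg/kg i.p. 1 h before femoral bone marrow harvest; hypotonic 0.075 M KCl 20 min at 37 °C, methanol-acetic acid fixation, Giemsa stain; ≥50 metaphases per animal scored; group mean ± SE.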

HD-MY-Z = assay: Cytotoxicity against human HD-MY-Z cells after 72 hrs by MTT assay; type: functional, cell-based
In short: (§2)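 Cells at 37 °C, 5% CO2; 293T in DMEM, others in RPMI 1640, both with 2 mM L-glutamine and 10% FCS. Seeded 10⁴ cells/well, 24 h preincubation, then compounds 0.195–200 µM (DMSO ≤1% final) for 72 h continuous. MTT added, 4 h, formazan dissolved in 5% formic acid-acidified DMSO, absorbance read; IC50 = concentration giving 50% survival decrease.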

Mus musculus [2] = assay: Clastogenic effect on C57BL mouse assessed as number of metaphase chromosomal fragments in bone marrow cells at 10 mg/kg, ip after 48 hrs; type: functional; details: route intraperitoneal; in short: as §1
Mus musculus [3] = assay: Clastogenic effect on C57BL mouse assessed as number of metaphase chromosomal centromere/centromeric fusion in bone marrow cells at 10 mg/kg, ip after 48 hrs; type: functional; details: route intraperitoneal; in short: as §1
Mus musculus [4] = assay: Clastogenic effect on C57BL mouse assessed as number of metaphase chromosomal breaks in bone marrow cells at 10 mg/kg, ip after 24 hrs; type: functional; details: route intraperitoneal; in short: as §1
Mus musculus [5] = assay: Clastogenic effect on C57BL mouse assessed as number of metaphase chromosomal fragments in bone marrow cells at 100 mg/kg, ip after 48 hrs; type: functional; details: route intraperitoneal; in short: as §1
[6] = Cytotoxicity against human 293T after 72 hrs by MTT assay; type: cell-based; details: HEK-293T; in short: as §2
Mus musculus [7] = assay: Clastogenic effect on C57BL mouse assessed as number of metaphase chromosomal breaks in bone marrow cells at 10 mg/kg, ip after 48 hrs; type: functional; details: route intraperitoneal; in short: as §1
Mus musculus [8] = assay: Clastogenic effect on C57BL mouse assessed as number of metaphase chromosomal fragments in bone marrow cells at 100 mg/kg, ip after 24 hrs; type: functional; details: route intraperitoneal; in short: as §1
Mus musculus [9] = assay: Clastogenic effect on C57BL mouse assessed as mitotic index in bone marrow cells at 10 mg/kg, ip after 24 hrs; type: functional; details: route intraperitoneal
In short: (§3)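 C57Bl mice (3 males + 3 females per group) given compound i.p.; saline controls. Colchicine 40 mg/kg i.p. 1 h before bone marrow harvest from femur; hypotonic KCl, fixed, Giemsa-stained slides. Mitotic index = dividing cells counted among 1500 cells per animal; per-animal values averaged as group mean ± SE.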

Mus musculus [10] = assay: Clastogenic effect on C57BL mouse assessed as number of metaphase chromosomal centromere/centromeric fusion in bone marrow cells at 100 mg/kg, ip after 24 hrs; type: functional; details: route intraperitoneal; in short: as §1
Mus musculus [11] = assay: Clastogenic effect on C57BL mouse assessed as bone marrow cells with abberation at 100 mg/kg, ip after 48 hrs; type: functional; details: route intraperitoneal; in short: as §1
Mus musculus [12] = assay: Clastogenic effect on C57BL mouse assessed as number of metaphase chromosomal breaks in bone marrow cells at 100 mg/kg, ip after 24 hrs; type: functional; details: route intraperitoneal; in short: as §1
Mus musculus [13] = assay: Clastogenic effect on C57BL mouse assessed as number of metaphase chromosomal fragments in bone marrow cells at 10 mg/kg, ip after 24 hrs; type: functional; details: route intraperitoneal; in short: as §1
Mus musculus [14] = assay: Clastogenic effect on C57BL mouse assessed as number of metaphase chromosome telomere/telomeric fusion in bone marrow cells at 10 mg/kg, ip after 24 hrs; type: functional; details: route intraperitoneal; in short: as §1
Mus musculus [15] = assay: Clastogenic effect on C57BL mouse assessed as number of metaphase chromosomal breaks in bone marrow cells at 100 mg/kg, ip after 48 hrs; type: functional; details: route intraperitoneal; in short: as §1
LAMA-84 = assay: Cytotoxicity against human LAMA-84 cells after 72 hrs by MTT assay; type: functional, cell-based; details: LAMA-84, 72 h; in short: as §2
Mus musculus [16] = assay: Clastogenic effect on C57BL mouse assessed as number of metaphase chromosomal centromere/centromeric fusion in bone marrow cells at 10 mg/kg, ip after 24 hrs; type: functional; details: route intraperitoneal; in short: as §1
Mus musculus [17] = assay: Clastogenic effect on C57BL mouse assessed as mitotic index in bone marrow cells at 100 mg/kg, ip after 48 hrs; type: functional; details: route intraperitoneal; in short: as §3
Mus musculus [18] = assay: Clastogenic effect on C57BL mouse assessed as bone marrow cells with abberation at 100 mg/kg, ip after 24 hrs; type: functional; details: route intraperitoneal; in short: as §1
Mus musculus [19] = assay: Clastogenic effect on C57BL mouse assessed as number of metaphase chromosome telomere/telomeric fusion in bone marrow cells at 10 mg/kg, ip after 48 hrs; type: functional; details: route intraperitoneal; in short: as §1
Mus musculus [20] = assay: Clastogenic effect on C57BL mouse assessed as mitotic index in bone marrow cells at 100 mg/kg, ip after 24 hrs; type: functional; details: route intraperitoneal; in short: as §3
Mus musculus [21] = assay: Clastogenic effect on C57BL mouse assessed as bone marrow cells with abberation at 10 mg/kg, ip after 24 hrs; type: functional; details: route intraperitoneal; in short: as §1
Mus musculus [22] = assay: Clastogenic effect on C57BL mouse assessed as number of metaphase chromosome telomere/telomeric fusion in bone marrow cells at 100 mg/kg, ip after 48 hrs; type: functional; details: route intraperitoneal; in short: as §1
HL-60 = assay: Cytotoxicity against human HL60 cells after 72 hrs by MTT assay; type: functional, cell-based; details: HL-60, 72 h; in short: as §2
K562 = assay: Cytotoxicity against human K562 cells after 72 hrs by MTT assay; type: functional, cell-based; details: K562, 72 h; in short: as §2
Mus musculus [23] = assay: Clastogenic effect on C57BL mouse assessed as number of metaphase chromosome telomere/telomeric fusion in bone marrow cells at 100 mg/kg, ip after 24 hrs; type: functional; details: route intraperitoneal; in short: as §1
Mus musculus [24] = assay: Clastogenic effect on C57BL mouse assessed as bone marrow cells with abberation at 10 mg/kg, ip after 48 hrs; type: functional; details: route intraperitoneal; in short: as §1
DOHH-2 [25] = assay: Cytotoxicity against human DOHH2 cells after 72 hrs by MTT assay; type: functional, cell-based; details: DOHH-2, 72 h; in short: as §2
Mus musculus [26] = assay: Clastogenic effect on C57BL mouse assessed as mitotic index in bone marrow cells at 10 mg/kg, ip after 48 hrs; type: functional; details: route intraperitoneal; in short: as §3
EJ = assay: Cytotoxicity against human EJ cells after 72 hrs by MTT assay; type: functional, cell-based; in short: as §2
DOHH-2 [27] = assay: Induction of apoptosis in human DOHH2 cells assessed as increase in histone-associated oligonucleotide level after 24 hrs by ELISA; type: functional, cell-based
In short: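 DOHH-2 cells exposed 24 h to equitoxic compound concentrations versus untreated control; cytosolic fractions of 1 × 10⁴ cells used in sandwich ELISA (anti-histone capture, peroxidase-conjugated anti-DNA detection) for histone-associated DNA fragments, read at 405 nm; means ± SD of three independent experiments.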

SMILES	Activity (Mus musculus [1])	IC50 (HD-MY-Z)	Activity (Mus musculus [2])	Activity (Mus musculus [3])	Activity (Mus musculus [4])	Activity (Mus musculus [5])	IC50 [6]	Activity (Mus musculus [7])	Activity (Mus musculus [8])	Activity (Mus musculus [9])	Activity (Mus musculus [10])	Activity (Mus musculus [11])	Activity (Mus musculus [12])	Activity (Mus musculus [13])	Activity (Mus musculus [14])	Activity (Mus musculus [15])	IC50 (LAMA-84)	Activity (Mus musculus [16])	Activity (Mus musculus [17])	Activity (Mus musculus [18])	other results
COP(=O)(CNC1(C(=O)O)CCCCCC1)OC	3	169 µM	0	3	3	0	> 200 µM	0	0	14.37%	3	2.72%	7	0	0	4	91.2 µM	7	12%	3.33%	Activity (Mus musculus [19]): 0; Activity (Mus musculus [20]): 13.24%; Activity (Mus musculus [21]): 2.85%; Activity (Mus musculus [22]): 0; IC50 (HL-60): 85.9 µM; IC50 (K562): 101 µM; Activity (Mus musculus [23]): 0; Activity (Mus musculus [24]): 1%; IC50 (DOHH-2 [25]): 88.1 µM; Activity (Mus musculus [26]): 9.58%; IC50 (EJ): 151 µM
COP(=O)(CNC1(C(=O)O)CCCCC1)OC	12	164 µM	1	9	4	0	> 200 µM	6	1	7.27%	20	7.42%	7	0	0	14	98.6 µM	11	9.23%	8.34%	Activity (Mus musculus [19]): 0; Activity (Mus musculus [20]): 7.15%; Activity (Mus musculus [21]): 5.33%; Activity (Mus musculus [22]): 0; IC50 (HL-60): 136 µM; IC50 (K562): 128 µM; Activity (Mus musculus [23]): 0; Activity (Mus musculus [24]): 5.33%; IC50 (DOHH-2 [25]): 84.2 µM; Activity (Mus musculus [26]): 6.71%; IC50 (EJ): 116 µM
COP(=O)(CNC1(C(=O)O)CCCCCCC1)OC	12	127 µM	1	14	2	0	176 µM	0	3	11.35%	11	5%	4	1	0	3	71.4 µM	10	9.67%	5.43%	Activity (DOHH-2 [27]): Active; Activity (Mus musculus [19]): 0; Activity (Mus musculus [20]): 13.06%; Activity (Mus musculus [21]): 3.71%; Activity (Mus musculus [22]): 0; IC50 (HL-60): 73.5 µM; IC50 (K562): 79.1 µM; Activity (Mus musculus [23]): 1; Activity (Mus musculus [24]): 4.67%; IC50 (DOHH-2 [25]): 37.4 µM; Activity (Mus musculus [26]): 13.95%; IC50 (EJ): 115 µM
